We go through eight compounds from ChEMBL document CHEMBL1131617 (J Med Chem, 1998).

pIC50: −log10 of the molar value.

In one assay the target is D(2) dopamine receptor (Rattus norvegicus, UniProt P61169). Kind of assay: relative affinity against Dopamine receptor D2 in striatum using [3H]YM-09151-2 as radioligand. The format is tissue-based. In short, it runs like this: (§1)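 Radioligand competition binding was run per earlier published conditions. Inhibition was screened at 100 nM and 10 µM. Incubated tubes were filtered through glass-fibre filters on a vacuum manifold. Nonspecific binding was counts bound in the presence of a saturating concentration of an established competing ligand. Reference drugs were run in parallel as positive controls.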
Sequence of D(2) dopamine receptor (P61169 whole entry): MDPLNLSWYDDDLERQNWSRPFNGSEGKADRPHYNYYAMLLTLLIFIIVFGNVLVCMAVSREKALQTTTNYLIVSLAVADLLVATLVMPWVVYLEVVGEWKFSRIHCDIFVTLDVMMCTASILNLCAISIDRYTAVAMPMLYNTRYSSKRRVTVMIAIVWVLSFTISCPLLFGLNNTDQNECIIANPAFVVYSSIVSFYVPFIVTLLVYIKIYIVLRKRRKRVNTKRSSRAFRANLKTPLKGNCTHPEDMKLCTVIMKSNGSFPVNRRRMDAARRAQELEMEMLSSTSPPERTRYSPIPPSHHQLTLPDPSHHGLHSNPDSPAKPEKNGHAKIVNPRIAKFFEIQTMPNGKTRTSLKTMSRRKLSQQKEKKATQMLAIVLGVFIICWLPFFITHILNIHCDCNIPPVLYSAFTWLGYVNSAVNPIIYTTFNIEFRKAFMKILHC

The target in assay [1] is Sodium-dependent dopamine transporter (Rattus norvegicus, UniProt P23977). The experiment in a line: relative affinity against dopamine transporter using WIN-35428 as radioligand. A digest of the protocol: as §1
Sequence of Sodium-dependent dopamine transporter (P23977 whole entry): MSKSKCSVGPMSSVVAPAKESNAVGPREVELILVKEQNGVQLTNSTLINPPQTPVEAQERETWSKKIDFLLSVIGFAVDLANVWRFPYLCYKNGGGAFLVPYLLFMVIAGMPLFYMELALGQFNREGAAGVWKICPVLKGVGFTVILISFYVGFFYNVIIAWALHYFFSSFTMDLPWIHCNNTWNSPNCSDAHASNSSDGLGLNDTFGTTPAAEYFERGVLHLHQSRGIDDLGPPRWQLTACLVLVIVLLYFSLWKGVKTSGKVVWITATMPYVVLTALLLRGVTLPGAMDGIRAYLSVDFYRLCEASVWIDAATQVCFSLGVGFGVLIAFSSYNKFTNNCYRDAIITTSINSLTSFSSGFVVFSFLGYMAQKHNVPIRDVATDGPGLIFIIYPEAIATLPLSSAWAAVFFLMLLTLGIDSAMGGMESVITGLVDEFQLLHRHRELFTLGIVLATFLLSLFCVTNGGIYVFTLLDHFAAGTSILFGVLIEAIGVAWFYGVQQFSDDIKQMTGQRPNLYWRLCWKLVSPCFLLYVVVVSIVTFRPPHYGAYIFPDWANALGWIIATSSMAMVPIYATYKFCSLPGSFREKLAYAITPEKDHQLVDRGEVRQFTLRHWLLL
In another assay the target is D(3) dopamine receptor (Rattus norvegicus, UniProt P19020). Kind of assay: relative affinity against Dopamine receptor D3 in ventral striatum using [3H](+)-7-OH-DPAT as radioligand. Format: tissue-based. In short, it runs like this: as §1
Sequence of D(3) dopamine receptor (P19020 whole entry): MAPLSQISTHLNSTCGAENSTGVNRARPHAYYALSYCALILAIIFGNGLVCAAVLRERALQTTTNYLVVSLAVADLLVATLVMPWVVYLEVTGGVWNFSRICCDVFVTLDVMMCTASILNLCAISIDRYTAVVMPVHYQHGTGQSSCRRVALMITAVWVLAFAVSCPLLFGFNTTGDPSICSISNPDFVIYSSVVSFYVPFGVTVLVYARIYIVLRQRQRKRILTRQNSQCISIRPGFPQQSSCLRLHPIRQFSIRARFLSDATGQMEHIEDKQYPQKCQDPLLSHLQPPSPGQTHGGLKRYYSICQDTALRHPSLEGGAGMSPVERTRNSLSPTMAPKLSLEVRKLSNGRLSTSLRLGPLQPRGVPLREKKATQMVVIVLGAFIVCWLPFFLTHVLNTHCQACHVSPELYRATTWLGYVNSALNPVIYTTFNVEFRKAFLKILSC
A further assay deals with Glutamate NMDA receptor. Kind of assay: relative affinity against N-methyl-D-aspartate glutamate receptor in caudate using [3H](+)-MK-801 as radioligand. Format: protein-complex assay. In short, it runs like this: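 Tubes incubated under the specified conditions, then filtered on glass-fibre filters and counted. Nonspecific binding taken as cpm bound with a saturating concentration of an established competing ligand. Reference drugs run in parallel as positive controls.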

Assay [2] has as its target Kappa-type opioid receptor (Rattus norvegicus, UniProt P34975). Kind of assay: relative affinity against Opioid receptor kappa 1 in insular Ctx using [3H]U-69593 as radioligand.
For assay [3], the target named is Sodium-dependent serotonin transporter (Rattus norvegicus, UniProt P31652). The experiment in a line: relative affinity against serotonin transporter using RTI-55 as radioligand. In short, it runs like this:
as §1

The target in the next assay is Mu-type opioid receptor (Rattus norvegicus, UniProt P33535). The experiment in a line: Relative affinity against Opioid receptor mu 1 in thalamus using [3H]DAMGO as radioligand. The format is tissue-based. A digest of the protocol: as §1
Sequence of Mu-type opioid receptor (P33535 whole entry): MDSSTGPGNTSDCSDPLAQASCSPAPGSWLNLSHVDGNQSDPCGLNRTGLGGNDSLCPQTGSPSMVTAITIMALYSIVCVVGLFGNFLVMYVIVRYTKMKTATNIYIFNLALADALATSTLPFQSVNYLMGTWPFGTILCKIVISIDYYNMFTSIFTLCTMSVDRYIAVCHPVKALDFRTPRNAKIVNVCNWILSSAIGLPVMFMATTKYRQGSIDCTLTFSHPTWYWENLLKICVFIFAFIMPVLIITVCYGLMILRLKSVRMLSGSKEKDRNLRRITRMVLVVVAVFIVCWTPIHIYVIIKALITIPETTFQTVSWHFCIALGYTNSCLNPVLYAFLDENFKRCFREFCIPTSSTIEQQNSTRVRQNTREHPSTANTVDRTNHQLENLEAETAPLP
The target in another assay is D(1A) dopamine receptor (Rattus norvegicus, UniProt P18901). The experiment in a line: Relative affinity for Dopamine receptor D1 in striatum using [3H]SCH-23390. Format: tissue-based. A digest of the protocol: as §1
Sequence of D(1A) dopamine receptor (P18901 whole entry): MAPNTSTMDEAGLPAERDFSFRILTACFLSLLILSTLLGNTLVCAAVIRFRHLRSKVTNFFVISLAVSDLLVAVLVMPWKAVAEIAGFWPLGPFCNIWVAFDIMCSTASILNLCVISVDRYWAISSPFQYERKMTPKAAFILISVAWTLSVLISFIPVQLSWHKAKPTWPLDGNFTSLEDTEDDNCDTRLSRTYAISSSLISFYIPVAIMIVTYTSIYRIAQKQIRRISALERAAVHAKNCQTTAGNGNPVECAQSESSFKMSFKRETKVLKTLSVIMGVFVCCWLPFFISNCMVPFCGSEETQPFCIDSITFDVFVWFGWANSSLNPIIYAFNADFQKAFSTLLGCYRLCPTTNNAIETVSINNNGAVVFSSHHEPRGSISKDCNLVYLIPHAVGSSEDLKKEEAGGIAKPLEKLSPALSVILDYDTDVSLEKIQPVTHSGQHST

Sequence of Kappa-type opioid receptor (P34975 whole entry): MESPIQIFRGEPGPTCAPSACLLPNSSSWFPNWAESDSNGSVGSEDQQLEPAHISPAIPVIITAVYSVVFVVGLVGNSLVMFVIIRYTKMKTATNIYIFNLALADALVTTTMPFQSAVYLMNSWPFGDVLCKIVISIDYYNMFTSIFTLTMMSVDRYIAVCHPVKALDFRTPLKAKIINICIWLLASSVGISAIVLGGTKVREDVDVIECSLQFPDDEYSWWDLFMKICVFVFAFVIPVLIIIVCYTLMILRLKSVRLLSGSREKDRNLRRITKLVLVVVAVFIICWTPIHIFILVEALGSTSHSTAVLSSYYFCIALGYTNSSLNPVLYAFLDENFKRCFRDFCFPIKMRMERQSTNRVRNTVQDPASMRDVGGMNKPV
Sequence of Sodium-dependent serotonin transporter (P31652 whole entry): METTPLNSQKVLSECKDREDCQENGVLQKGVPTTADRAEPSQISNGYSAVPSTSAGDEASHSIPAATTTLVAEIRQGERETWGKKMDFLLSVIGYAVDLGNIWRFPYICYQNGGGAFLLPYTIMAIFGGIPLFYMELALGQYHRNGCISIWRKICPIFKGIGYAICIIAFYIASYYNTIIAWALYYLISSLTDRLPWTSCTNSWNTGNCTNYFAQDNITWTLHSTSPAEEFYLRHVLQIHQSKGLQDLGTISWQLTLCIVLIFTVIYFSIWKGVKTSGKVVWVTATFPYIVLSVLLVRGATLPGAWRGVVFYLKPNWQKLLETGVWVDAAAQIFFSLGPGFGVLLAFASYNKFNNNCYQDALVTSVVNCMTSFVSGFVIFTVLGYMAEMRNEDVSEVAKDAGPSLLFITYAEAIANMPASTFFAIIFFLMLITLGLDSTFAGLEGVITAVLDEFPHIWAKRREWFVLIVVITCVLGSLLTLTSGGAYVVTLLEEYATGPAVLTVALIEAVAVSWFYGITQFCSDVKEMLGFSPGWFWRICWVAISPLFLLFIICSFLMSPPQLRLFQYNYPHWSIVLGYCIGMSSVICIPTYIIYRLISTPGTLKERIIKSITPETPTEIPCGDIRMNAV

Take `CCN1CCc2c(sc3ccccc23)C(c2cccc(Br)c2)C1` (stereo not drawn): the pIC50 was 5.46 at D(2) dopamine receptor; 6.68 in assay [1]; 5.70 on D(3) dopamine receptor; 4.33 on Glutamate NMDA receptor; 4.90 in assay [2]; 5.37 in assay [3]. The pIC50 at Mu-type opioid receptor and against D(1A) dopamine receptor was 5.30 in each case.
As to `CCN1CCc2c(sc3ccccc23)C(c2ccccc2)C1` (stereo not drawn), the pIC50 at D(2) dopamine receptor was 5.30; in assay [1] it was 6.85; on D(3) dopamine receptor it was 6.22; on Glutamate NMDA receptor, 4.38; in assay [2], 5.89; in assay [3], 6.52. Moreover, the pIC50 is 5.66 at Mu-type opioid receptor and 5.52 on D(1A) dopamine receptor.
On to `CN1CCc2c([nH]c3ccccc23)C(c2ccccc2)C1` (stereo not drawn), for which the pIC50 is 4.57 on D(2) dopamine receptor; 6.74 in assay [1]; 5.38 on D(3) dopamine receptor; 4.67 in assay [2]; 6.72 in assay [3]; 5.51 on Mu-type opioid receptor. The pIC50 against D(1A) dopamine receptor was 4.70.
As to `CCN1CCc2c(sc3ccccc23)C(c2ccc(Cl)c(Cl)c2)C1` (stereo not drawn), the pIC50 on D(2) dopamine receptor was 5.30; in assay [1] it was 6.60; at D(3) dopamine receptor, 5.70; on Glutamate NMDA receptor, 4.09; in assay [2], 4.80; in assay [3] it was 5.92. Also, the pIC50 is 4.26 on Mu-type opioid receptor and 4.15 against D(1A) dopamine receptor.
Regarding `CCN1CCc2c(sc3ccccc23)C(c2cccc([N+](=O)[O-])c2)C1` (stereo not drawn), the pIC50 on D(2) dopamine receptor was 5.51; in assay [1], 6.60; at D(3) dopamine receptor, 6.22; on Glutamate NMDA receptor, 4.49; in assay [2], 4.79; in assay [3] it was 5.96. In addition, the results for the pIC50 on Mu-type opioid receptor and on D(1A) dopamine receptor were 5.51 and 5.30, respectively.
`COc1cc2c(cc1OC)C(c1ccccc1)CN(C)CC2` (stereo not drawn) showed a pIC50 on D(1A) dopamine receptor of 6.31.
Consider `CC[C@@H]1CC2C[C@@H]3c4[nH]c5ccc(O)cc5c4CCN(C2)C13`, for which the pIC50 at D(2) dopamine receptor is less than 5.00; at D(3) dopamine receptor, less than 5.00; at Glutamate NMDA receptor, 4.50; in assay [2], 5.37; in assay [3], 7.40; on Mu-type opioid receptor, 6.80. Moreover, on D(1A) dopamine receptor, the pIC50 is less than 5.00.
Regarding `CC[C@H]1C[C@@H]2C[C@H]3c4[nH]c5ccc(OC)cc5c4CCN(C2)[C@@H]13` [IBOGAINE], the pIC50 at D(2) dopamine receptor was less than 5.00; in assay [1], 5.39; on D(3) dopamine receptor it was less than 5.00; on Glutamate NMDA receptor, 5.28; in assay [3], 6.23; on D(1A) dopamine receptor it was less than 5.00.

One may read the pIC50 as −log10 of the IC50, conventionally taken in molar units. Lower therefore signals a high IC50.
